Assay results taken from PubChem BioAssay AID588682 (Southern Research Specialized Biocontainment Screening …, 2011).
A number with no mark means an inactive call.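 The calls were made as follows: active = inhibition of 30% or more at any tested concentration; inactive = the rest.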

Tested on: M17 leucyl aminopeptidase (Plasmodium falciparum 3D7)
Test: Inhibition of P. falciparum M17 aminopeptidase – biochemical, QFRET, counter-screen for PfM1AAP inhibitor project, dose response (AID 588682)
Conditions: recombinant PfM17LAP, H-Leu-NHMec fluorogenic cleavage; series mostly up to 100 µM; inhibition: at the top concentration
Summary of the method: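 Material: recombinant Plasmodium falciparum M17 leucine aminopeptidase (rPFM17LAP). Amount: 5 µg/mL rPFM17LAP enzyme. Medium: Tris pH 7.5 plus 2 mM CoCl2. Doses: compound dose series from 100 to 0.2 µM. Incubation: 90 min, room temperature. Signal: fluorescence 370/460 nm. Evaluation: % enzyme inhibition. Control set: background wells lacking enzyme. Repeats: triplicate.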

Structure (SMILES)	inhibition
CC[C@H](C)[C@H](NC(=O)c1ccc([N+](=O)[O-])cc1)C(=O)NCc1ccc(C(F)(F)F)cc1	1.14%
CC[C@H](C)[C@H](NS(=O)(=O)c1ccc(Br)s1)C(=O)NCc1ccc(C(F)(F)F)cc1	12.8%
CC(C)(C)c1ccc(-c2ccc(S(=O)(=O)N3CCC(C(=O)NCc4ccc5c(c4)OCO5)CC3)s2)cc1	3.33%
O=C(NCc1ccc2c(c1)OCO2)C1CCN(S(=O)(=O)c2ccc(-c3ccc(F)cc3)s2)CC1	5.56%
CC[C@H](C)[C@H](NC(=O)c1ccc(C(C)(C)C)cc1)C(=O)NCc1ccc(C(F)(F)F)cc1	2.66%
O=C(NCc1ccc2c(c1)OCO2)C1CCN(S(=O)(=O)c2ccc(-c3ccccc3)s2)CC1	-13.1%
COc1cccc(-c2ccc(S(=O)(=O)N3CCC(C(=O)NCc4ccc5c(c4)OCO5)CC3)s2)c1	9.87%
CN(C)c1ccc(CNC(=O)C2CCN(S(=O)(=O)c3ccc(Br)s3)CC2)cc1	-16.8%
CC(=O)Nc1cccc(-c2ccc(S(=O)(=O)N3CCC(C(=O)NCc4ccc5c(c4)OCO5)CC3)s2)c1	-15.5%
CC[C@H](C)[C@H](NC(=O)c1ccc([N+](=O)[O-])cc1)C(=O)NCc1ccc(F)cc1	5.3%
O=C(NCc1ccc2c(c1)OCO2)C1CCN(S(=O)(=O)c2ccc(-c3cncc4ccccc34)s2)CC1	10.1%
COc1ccc(-c2ccc(S(=O)(=O)N3CCC(C(=O)NCc4ccc5c(c4)OCO5)CC3)s2)cc1	-148%
CC[C@H](C)[C@H](NS(=O)(=O)c1cccs1)C(=O)NCc1ccc(F)cc1	16%
CC[C@H](C)[C@H](NS(=O)(=O)c1ccc(Br)s1)C(=O)NCc1ccc(F)cc1	28.7%
O=C(NCc1ccc2c(c1)OCO2)C1CCN(S(=O)(=O)c2ccc(-c3cccc(F)c3)s2)CC1	-2.68%
CC[C@H](C)[C@H](NS(=O)(=O)c1ccc(Br)s1)C(=O)O	13.1%
CC[C@H](C)[C@H](NC(=O)c1ccc([N+](=O)[O-])cc1)C(=O)NCc1ccccc1	0.01%
